Measured values as given in ChEMBL document CHEMBL1142547, “Synthesis and antiviral activity of novel pyrazole derivatives containing oxime esters group” (Bioorg Med Chem, 2008).
Calls of active or inactive are those of the source. The calls are words filed in the database; no cut-off is given here.

Experiments:
[1] = tested on: Tobacco mosaic virus; experiment: Antiviral activity against TMV assessed as viral disease curative effect at 500 mg/L; type: functional
Outline: (§1)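 TMV purified by Gooding's method. Protective, inactivating and curative effects tested on tobacco in vivo by Li's method at 500 mg/L. Ningnanmycin served as the reference control. Each experiment used three replicates and was run three times. Data were analysed by one-way ANOVA with LSD mean separation.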

[2] = tested on: Tobacco mosaic virus; experiment: Antiviral activity against TMV assessed as protection effect against viral infection at 500 mg/L; type: functional, organism-based; outline: as §1
[3] = tested on: Tobacco mosaic virus; experiment: Antiviral activity against TMV assessed as viral inactivation effect at 500 mg/L; type: functional; outline: as §1
[4] = tested on: Nicotiana tabacum; experiment: Increase in PR-5 gene expression in TMV-infected tobacco leaf assessed as gene expression ratio on day 5 by RT-PCR; type: functional
Outline: (§2)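 Real-time PCR used gene-specific primers, with β-actin as the reference, and included a 40–95 °C melt curve. Expression ratio was calculated by ΔΔCT against a calibrator over days 1–7 after TMV inoculation. Mean ± SD, n = 4, triplicate sets.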

[5] = tested on: Nicotiana tabacum; experiment: Increase in PR-1a gene expression in TMV-infected tobacco leaf assessed as gene expression ratio on day 5 by RT-PCR; type: functional; outline: as §2
[6] = tested on: Nicotiana tabacum; experiment: Increase in peroxidase enzyme level in TMV-infected tobacco at 500 ug/mL after 1 day by Polle's method; type: functional, organism-based
Outline: (§3)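 Nicotiana tabacum inoculated with TMV was treated at 500 μg/mL, and leaves were sampled at 1, 3, 5 and 7 days. Leaves were homogenized on ice in 5 mM 2-mercaptoethanol–boric acid buffer, pH 8.8, then centrifuged. The supernatant was assayed for PAL (He), POD (Polle) or SOD (Beauchamp). Water and TMV-only treatments were the controls. Means ± SD, n = 3, one-way ANOVA.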

[7] = tested on: Nicotiana tabacum; experiment: Increase in superoxide dismutase level in TMV-infected tobacco at 500 ug/mL after 7 days by Beauchamp's method; type: functional; outline: as §3
[8] = tested on: Nicotiana tabacum; experiment: […] in phenylalanine ammonia lyase level in TMV-infected tobacco at 500 ug/mL up to 7 days by He's method; type: functional, organism-based; outline: as §3
[9] = tested on: Nicotiana tabacum; experiment: Increase in peroxidase enzyme level in TMV-infected tobacco at 500 ug/mL after 7 days by Polle's method; type: functional; outline: as §3
[10] = tested on: Nicotiana tabacum; experiment: Increase in superoxide dismutase level in TMV-infected tobacco at 500 ug/mL after 1 day by Beauchamp's method; type: functional, organism-based; outline: as §3

SMILES	Activity [1]	Activity [2]	Activity [3]	also measured
C/C=C/C=C/C(=O)O/N=C/C1C(C)=NN(c2ccc(Cl)cc2)C1Sc1ccc(C)cc1 (stereo not given)	38.9%	50%	68.9%	–
C/C=C/C=C/C(=O)O/N=C/C1C(C)=NN(c2ccc(Cl)cc2)C1Sc1ccc(F)cc1 (stereo not given)	60%	28.3%	82.9%	–
CNCC(=O)N[C@@H](CO)C(=O)N[C@H]1[C@H](O)[C@@H](O)[C@H](n2ccc(N)nc2=O)O[C@@H]1C(N)=O [NINGNANMYCIN]	56%	–	97%	Ratio [4]: 17.9; Ratio [5]: 13.8
C/C=C/C=C/C(=O)O/N=C/C1C(C)=NN(c2ccc(C)cc2)C1Sc1ccc(F)cc1 (stereo not given)	46.4%	26%	80.2%	–
CC(=O)O/N=C/C1C(C)=NN(c2ccccc2)C1Sc1ccc(F)cc1 (stereo not given)	40.4%	36.7%	81.4%	–
CC1=NN(c2ccc(C)cc2)C(Sc2ccc(F)cc2)C1/C=N/OC(=O)c1ccccc1 (stereo not given)	50%	48.4%	69.2%	–
CCCCCC(=O)O/N=C/C1C(C)=NN(c2ccc(C)cc2)C1Sc1ccc(F)cc1 (stereo not given)	30%	40.9%	61.5%	–
CCCCCC(=O)O/N=C/C1C(C)=NN(c2ccccc2)C1Sc1ccc(F)cc1 (stereo not given)	40.2%	28.9%	67.8%	–
CC1=NN(c2ccc(Cl)cc2)C(Sc2ccc(F)cc2)C1/C=N/OC(=O)c1ccccc1 (stereo not given)	47.7%	35%	63.8%	–
CCCCCC(=O)O/N=C/C1C(C)=NN(c2ccc(Cl)cc2)C1Sc1ccc(F)cc1 (stereo not given)	62%	31%	85.6%	Activity [6]: Active; Activity [4]: inactive; Ratio [5]: 26.6; Activity [7]: 40 EU/mg; Activity [8]: Active; Activity [9]: 40 EU/mg; Activity [10]: Active
CC1=NN(c2ccccc2)C(Sc2ccc(F)cc2)C1/C=N/OC(=O)c1ccccc1 (stereo not given)	34.9%	28.8%	55%	–
CC1=NN(c2cccc(Cl)c2)C(Sc2ccc(F)cc2)C1/C=N/OC(=O)c1ccccc1 (stereo not given)	30.2%	41%	55%	–
COc1ccc(SC2C(/C=N/OC(=O)c3ccccc3)C(C)=NN2c2ccc(Cl)cc2)cc1 (stereo not given)	35%	27.6%	56.8%	–
CCCC(=O)O/N=C/C1C(C)=NN(c2ccccc2)C1Sc1ccc(F)cc1 (stereo not given)	34%	25.9%	79.9%	–
